# SENP1 inh: SENP1 (human) catalytic domain inhibition. Q9P0U3. recombinant SENP1 catalytic domain, CyPet-SUMO1-YPet FRET cleavage. inhibition, % at 10 µM. hit rate 0.21% among 360,000;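 active = inhibition at least 30% at 10 µM, raw YFP signal under a set limit, fluorescence ratio 0.5 to 1.5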;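 also: 0% = enzyme with DMSO and 100% = no enzyme wells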
#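 system = hSENP1 catalytic domain, recombinant | reagent = SFCypet-SUMO1-SFYpet substrate at 25 nM | doses = one dose per compound, 10 µM, 0.5% DMSO | incubation = enzyme reaction for 50 min at room temperature, dark | measured by = FRET, CFP and YFP emission | controls = no-enzyme low, enzyme-DMSO high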
# Beta2AR agonist: activates human beta-2 adrenergic receptor causing internalization; P07550; Am2.2-beta2AR cells, FAP receptor internalization, flow cytometry; response, % (concentration not given with the values); hit rate 0.43% among 340,000; AID 504454;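 active = response above a set limit, near 3 SD of response in nonfluorescent compounds, cut at about 42% in these data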
# Target sequence (P07550 whole entry, looked up): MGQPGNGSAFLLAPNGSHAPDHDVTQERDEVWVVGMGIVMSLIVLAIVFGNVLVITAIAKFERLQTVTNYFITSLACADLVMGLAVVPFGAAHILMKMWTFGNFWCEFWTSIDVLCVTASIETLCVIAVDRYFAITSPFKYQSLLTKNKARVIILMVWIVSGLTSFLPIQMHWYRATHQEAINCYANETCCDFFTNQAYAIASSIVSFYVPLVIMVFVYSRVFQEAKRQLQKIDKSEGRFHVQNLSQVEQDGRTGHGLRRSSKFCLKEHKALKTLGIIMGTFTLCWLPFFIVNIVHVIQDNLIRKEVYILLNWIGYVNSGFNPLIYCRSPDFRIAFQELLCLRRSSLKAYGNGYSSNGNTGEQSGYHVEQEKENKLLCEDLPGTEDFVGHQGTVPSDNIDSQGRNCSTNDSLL
# GRK2 aptamer HTS: inhibitors of human GRK2 displacing RNA aptamer. inhibition of aptamer binding, % at 10 µM. bead flow cytometry, FAM-aptamer displacement from GRK2. hit rate 0.59% among 330,000. P25098;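 active = inhibition of aptamer binding above 40%, roughly 3 SD of noise, on plates passing a quality check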;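 also: median bead fluorescence of bound FAM aptamer so fluorescent compounds give negative values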
# ABHD5-PLIN5 inh: ABHD5-PLIN5 protein interaction inhibition. Split G. princeps luciferase complementation, luminescence, 4 h. hit rate 0.78% among 360,000. AID 602281. inhibition, % at 4 µM. Q00G26+Q8WTS1;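 active = inhibition above the mean inhibition across every tested compound plus 3 SD, cut at about 22% in these data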;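 also: 0% = DMSO only wells and the 100% control is not disclosed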
# NadD block: NadD (S. aureus) enzyme inhibition; purified NadD enzyme, colorimetric absorbance read-out; hit rate 0.78% among 360,000; inhibition, % at 20 µM; in the data active = inhibition above about 26%
# B2AR ag CP1: human beta-2 adrenergic receptor agonism, cherry pick. shares compounds with Beta2AR agonist. hit rate 25% among 1,100. AID 540358. Am2.2-beta2AR cells, FAP surface receptor, flow cytometry; stronger effect = lower value. percent response (surface receptor), % at 10 µM;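 active = surface receptor percent response at or below 58%, roughly 3 SD from nonfluorescent compounds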
# B2AR FAP counter: fluorescence artifact in beta-2AR agonist FAP counterscreen | shares compounds with Beta2AR agonist | Am2.2 cells, FAP fluorogen flow cytometry; stronger effect = lower value | calls only at 10 µM | 1,100 tested, under 10 active | AID 588765;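 active = percent response below a set limit in fluorescence channel 1 and below 50% in channel 8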
# An asterisk follows results filed as active; i = inactive; . = not tested or not shown; ! = repeats disagree. Shown are actives, neighbours in structure and some others; about 2.5% of the full set was active somewhere.
SMILES,SENP1 inh,Beta2AR agonist,GRK2 aptamer HTS,ABHD5-PLIN5 inh,NadD block,B2AR ag CP1,B2AR FAP counter
COc1ccc(CNCCC(c2ccc(OC)cc2)c2ccccc2OC)cc1 (stereo not drawn),-2,16,0,13,3,90,i
Cc1ccc(S(=O)(=O)/N=C2\C=C(NS(=O)(=O)c3ccccc3)C(=O)c3ccccc32)cc1,5,-4,.,-13,13,.,.
Cc1ccc(SCC(=O)Nc2ccc(-c3nnc(-c4ccco4)o3)cc2)cc1,1,82*,0,3,-4,34*,i
O=C(c1ccc2c(c1)OCO2)N(c1ccc(Br)cc1)C1C=CS(=O)(=O)C1 (stereo not drawn),2,4,0,1,-2,.,.
O=C(CCN1C(=O)[C@@H]2Cc3ccccc3CN2C1=O)Nc1cccc(F)c1,1,-5,0,-3,-4,.,.
CC(C)(C)c1ccc(C(=O)NCCCN2CCN(CCCNC(=O)c3ccc(C(C)(C)C)cc3)CC2)cc1,0,49*,0,14,0,81,i
O=c1[nH]c2ccccc2cc1CN(Cc1ccco1)S(=O)(=O)c1ccc(F)cc1,1,-13,4,7,-5,142,i
CCn1cc(C(=O)O)c(=O)c2cc(F)c(N3CCN(S(=O)(=O)c4ccc(NC(C)=O)cc4)CC3)cc21,1,56*,0,6,6,76,i
COC(=O)C1CCN(C(=O)/C(C)=C\c2ccccc2)CC1,0,-2,0,-1,0,.,.
COc1ccc(Cn2nc(-c3ccccc3)c(N3CCCCC3)cc2=O)cc1,-1,108*,1,8,2,38*,i
CCOC(=O)c1[nH]c2ccccc2c1NC(=O)c1cc(OC)c(OC)c(OC)c1,3,-1,0,5,-7,.,.
COc1ccc(OC)c(CNS(=O)(=O)c2c(C)nc3scc(C)n3c2=O)c1,-1,3,2,11,5,.,.
Cc1ccc(C)c(N2C(=O)CC(Cc3ccc(Br)cc3)C2=O)c1 (stereo not drawn),2,-2,.,-9,-10,.,.
Cc1cccc(C(=O)Nc2ccc3c(c2)ncn3C)c1,3,-3,1,-3,-4,.,.
CCN(CC)CCNc1ncnc2c1sc1nc(N3CCCC3)c3c(c12)CC(C)(C)OC3,-39,65*,0,11,-12,96,i
Cc1cc(S(=O)(=O)N2CCOCC2)ccc1OCC(=O)Nc1ccc(Br)cc1F,-2,1,1,0,4,108,i
CN(Cc1ccccc1)C(=O)c1cccc(NC(=O)Cc2ccc(NC(=O)C3CCN(C(=O)C4CCCCC4)CC3)cc2)c1,1,-7,.,-2,4,.,.
COc1ccc(-c2nn(-c3ccccc3)cc2C(=O)N2c3ccc(C)cc3C3CN(C)CCC32)cc1 (stereo not drawn),-1,70*,3,6,-1,90,i
CCNc1nc(NCC)nc(N/N=C/c2ccc([N+](=O)[O-])o2)n1,-2,3,30,-1,0,.,.
CC(C)(O)c1cc2ccc(C#CCCN3C(=O)c4ccccc4C3=O)cc2c(=O)o1,2,14,2,9,-3,.,.
Cc1ccc(CSc2nc3c(c(N(C)C)n2)CCCC3)cc1,2,-5,2,-4,12,.,.
CN(Cc1ccccc1)S(=O)(=O)c1ccc(NS(=O)(=O)Cc2ccccc2)cc1,1,48*,0,-6,-12,34*,i
Cc1ccc(N(C)C(=O)c2cc(S(=O)(=O)N3CCCC3)cn2C)cc1,1,5,0,-5,-5,.,.
COC(=O)c1ccc(N2CCN(C)CC2)c(NC(=O)c2sc3ccccc3c2Cl)c1,-5,71*,0,8,6,82,i
CC(C)c1nc2oc3c(N(C)CCO)ncnc3c2c2c1CCC2,2,-10,2,-4,0,148,i
SMILES,SENP1 inh,Beta2AR agonist,GRK2 aptamer HTS,ABHD5-PLIN5 inh,NadD block,B2AR ag CP1,B2AR FAP counter
CC1Sc2ccc(S(=O)(=O)N3CCC(C(=O)Nc4cccc(Cl)c4)CC3)cc2NC1=O (stereo not drawn),4,6,2,-2,0,.,.
CCN1C/C(=C\c2cc(OC)c(OC)c(OC)c2)C2=NN(c3ccccc3)C(c3cc(OC)c(OC)c(OC)c3)C2C1 (stereo not drawn),-25,-2,.,8,-1,.,.
C=CCOC(=O)C1=C(C)NC(SCC(N)=O)=C(C#N)C1c1cccs1 (stereo not drawn),-7,10,1,-2,5,.,.
COc1ccc(CCn2c(=O)[nH]c3cc(C(=O)NCCN4CCOCC4)ccc3c2=O)cc1OC,2,69*,1,7,4,.,i
Cn1nnnc1Sc1ncnc2scc(-c3ccc(Br)cc3)c12,-5,68*,0,16,0,32*,i
CCOC(=O)[C@]12CCC=C1N(Cc1ccc3c(c1)OCO3)C(=O)[C@H](CC(=O)NCc1ccccc1)C2,0,.,.,1,3,.,.
Cc1ccnc(NC(=O)c2cccc(S(=O)(=O)N3CCCc4ccccc43)c2)c1,1,10,0,-5,5,.,.
O=C1CCC([N+](=O)[O-])C(C2CC=CCC2)N1 (stereo not drawn),2,4,2,7,0,.,.
CC(O)c1c(OCc2ccccc2)ncnc1OCc1ccccc1 (stereo not drawn),6,98*,0,5,-4,112,i
Cc1ccc(OCc2cc(C(=O)NCc3ccc(OC(F)(F)F)cc3)no2)cn1,-2,52*,0,-11,-1,40*,i
COc1ccc(OCC(=O)Nc2ccc(NC(=O)c3cccs3)cc2)cc1,-2,54*,2,-3,-6,74,i
O=C(C1CC(=O)N(C2CCCC2)C1)N1CCN(c2cccc(Cl)c2)CC1 (stereo not drawn),1,-4,1,11,2,.,.
CCOC(=O)c1ccc(NC(=O)C2COc3ccccc3O2)cc1 (stereo not drawn),2,-7,0,-64,-5,.,.
Cc1ccc(NC(=O)C(c2ccc(Cl)cc2)N2CCCCC2)cc1 (stereo not drawn),-2,47*,.,1,-3,36*,i
CCOc1ccc2nc(NC(=O)CSc3nc4cccnc4n3C)sc2c1,1,49*,0,2,-8,89,i
c1ccc(CSc2nnnn2-c2cccc3ccccc23)nc1,3,43*,3,-17,7,39*,i
CCOC(=O)NC1=NCC(C)S1 (stereo not drawn),1,-20,2,-5,-3,.,.
